In brackets after ≈: the same amount, converted by molar mass. Values belong to the compound of their own block, whether it stands above or below them.
What was measured:
[1] = biological target: T1, Epidermal growth factor receptor (Homo sapiens, UniProt P00533, L858R/T790M); experiment: Inhibition of N-terminal 6x-HIS-tagged human recombinant EGFR (696 to 1022 residues) L858R/T790M mutant expressed in Sf9 cells pre-incubated for 0 mins followed by 1 mM ATP addition by HTRF assay
How it was run: (§1)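 HTRF kinase assay on the EGFR L858R-T790M kinase domain at 1 mM ATP. Compound with either no preincubation or a 90 min enzyme/compound preincubation.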

[2] = biological target: T1, Epidermal growth factor receptor; experiment: Inhibition of N-terminal 6x-HIS-tagged human recombinant EGFR (696 to 1022 residues) L858R/T790M mutant expressed in Sf9 cells pre-incubated for 90 mins followed by 1 mM ATP addition by HTRF assay; how it was run: as §1
[3] = biological target: T1, Epidermal growth factor receptor; experiment: Inhibition of EGFR L858R/T790M mutant phosphorylation in human patient derived H1975 cells incubated for 3 hrs by ELISA method; format: cell-based
[4] = biological target: T2, Epidermal growth factor receptor (Homo sapiens, UniProt P00533, L858R); experiment: Inhibition of EGFR L858R mutant phosphorylation in human patient derived H3255 cells incubated for 3 hrs by ELISA method; format: cell-based
[5] = Inhibition of EGFR E746 to A750 deletion mutant phosphorylation in human patient derived HCC827 cells incubated for 3 hrs by ELISA method; format: cell-based; conditions: HCC827, 3 h
How it was run: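 HCC827 cells plated at 7500/well in 5% FBS/RPMI and left overnight at 37 °C. Then 3 h with a 12-point compound dilution series, no EGF stimulation. Lysed in Triton/protease/phosphatase-inhibitor buffer. Phospho-EGFR (Y1173) read by sandwich ELISA: anti-EGFR capture, anti-phospho-EGFR, anti-rabbit-HRP, chemiluminescence. IC50 from at least duplicates.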

[6] = biological target: T3, Epidermal growth factor receptor (Homo sapiens, UniProt P00533); experiment: Inhibition of wild type EGFR phosphorylation in human HaCaT cells incubated for 3 hrs by ELISA method; format: cell-based
[7] = biological target: T1, Epidermal growth factor receptor; experiment: Inhibition of N-terminal 6x-HIS-tagged human recombinant EGFR (696 to 1022 residues) L858R/T790M mutant expressed in Sf9 cells pre-incubated for 90 mins followed by 10 uM ATP addition by HTRF assay
[8] = biological target: T2, Epidermal growth factor receptor; experiment: Inhibition of N-terminal 6x-HIS-tagged human recombinant EGFR (696 to 1022 residues) L858R mutant expressed in Sf9 cells pre-incubated for 90 mins followed by 10 uM ATP addition by HTRF assay
[9] = biological target: T3, Epidermal growth factor receptor; experiment: Inhibition of N-terminal 6x-HIS-tagged wild type human recombinant EGFR (696 to 1022 residues) expressed in Sf9 cells pre-incubated for 90 mins followed by 10 uM ATP addition by HTRF assay
[10] = Glutathione reactivity assessed as GSH adduct formation incubated for 1 hr using 10 mM glutathione
How it was run: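 Compound incubated 1 h with 10 mM glutathione; GSH adduct formation measured.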

[11] = Time duration during which free plasma concentration stays above in-vitro IC50 level in human NCI-H1975 cells xenografted Foxn1 nude mouse at 25 mg/kg, po qd for 5 days; format: ADME, organism-based; conditions: in vivo, 120 h
How it was run: (§2)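 H1975 xenografts in Foxn1 nude mice, oral dosing once daily for 5 days. Plasma sampled after the last dose on day 5, at 30 min, 3 h, 7 h and 24 h. Free drug exposure was compared with in vitro cellular IC50 across the dosing interval.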

[12] = Antitumor activity against human NCI-H1975 cells xenografted in Foxn1 nude mouse assessed as reduction in tumor volume at 25 mg/kg, po qd for 5 days relative to untreated control; format: functional
How it was run: (§3)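 Female Foxn1 nude mice, H1975 cells inoculated subcutaneously. Randomized into groups once tumors reached 150−200 mm³, then dosed by oral gavage once daily for 5 days in 0.5% MC/0.5% Tween80 suspension (10 μL/g). Tumor volumes by caliper, (length × width × width)/2. %T/C = 100 × ΔT/ΔC, or % regression = 100 × ΔT/T_initial when ΔT < 0. Body weight recorded daily.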

[13] = system: Mus musculus; experiment: Toxicity in human NCI-H1975 cells xenografted Foxn1 nude mouse assessed as change in body weight at 25 mg/kg, po qd for 5 days (reference value: […]); format: organism-based; conditions: in vivo, 120 h
[14] = biological target: T1, Epidermal growth factor receptor; experiment: Inhibition of EGFR L858R/T790M mutant (unknown origin) phosphorylation expressed in mouse NIH/3T3 cells incubated for 3 hrs by ELISA method; format: cell-based
How it was run: (§4)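 Engineered NIH-3T3 cells expressing L858R-T790M, L858R or WT EGFR. 3 h compound treatment, then cellular phospho-EGFR target modulation read-out. IC50 averaged from at least duplicates.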

[15] = biological target: T2, Epidermal growth factor receptor; experiment: Inhibition of EGFR L858R mutant (unknown origin) phosphorylation expressed in mouse NIH/3T3 cells incubated for 3 hrs by ELISA method; format: cell-based; how it was run: as §4
[16] = biological target: T3, Epidermal growth factor receptor; experiment: Inhibition of wild type human EGFR phosphorylation expressed in mouse NIH/3T3 cells incubated for 3 hrs by ELISA method; format: cell-based; how it was run: as §4
[17] = Aqueous solubility of the compound at pH 6.8; format: physicochemical
[18] = biological target: Cytochrome P450 3A4 (Homo sapiens, UniProt P08684); experiment: Inhibition of CYP3A4 (unknown origin); format: ADME
[19] = biological target: Cytochrome P450 2D6 (Homo sapiens, UniProt P10635); experiment: Inhibition of CYP2D6 (unknown origin); format: ADME
[20] = biological target: Cytochrome P450 2C9 (Homo sapiens, UniProt P11712); experiment: Inhibition of CYP2C9 (unknown origin); format: ADME
[21] = Intrinsic clearance in human liver microsomes; format: ADME; conditions: read-out: CLH
[22] = Intrinsic clearance in mouse liver microsomes; format: ADME; conditions: read-out: CLH
[23] = Clearance in balb/c mouse at 5 mg/kg, iv by liquid chromatography-tandem mass spectrometry; format: ADME, organism-based; conditions: in vivo
How it was run: (§5)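 Rodent PK in male balb/c mice and male Wistar rats; plasma drug levels by LC-MS/MS. Mouse oral dosing at 20 mg/kg, with compounds given as a 0.5% methylcellulose/0.5% Tween 80 suspension or as solutions (PEG300/D5W, or ethanol/PEG300 with Solutol or D5W), depending on compound.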

[24] = AUC in balb/c mouse at 20 mg/kg, po by liquid chromatography-tandem mass spectrometry; format: ADME, organism-based; conditions: in vivo; how it was run: as §5
[25] = Oral bioavailability in balb/c mouse at 20 mg/kg by liquid chromatography-tandem mass spectrometry; format: ADME, organism-based; conditions: in vivo; how it was run: as §5
[26] = Antitumor activity against human NCI-H1975 cells xenografted in Foxn1 nude mouse assessed as reduction in tumor volume at 50 mg/kg, po qd for 5 days relative to untreated control; format: functional; how it was run: as §3
[27] = Time duration during which free plasma concentration stays above in-vitro IC50 level in human NCI-H1975 cells xenografted Foxn1 nude mouse at 20 mg/kg, po qd for 5 days; format: ADME, organism-based; conditions: in vivo, 120 h; how it was run: as §2
[28] = Antitumor activity against human NCI-H1975 cells xenografted in Foxn1 nude mouse assessed as reduction in tumor volume at 20 mg/kg, po qd for 5 days relative to untreated control; format: functional; how it was run: as §3
[29] = system: Mus musculus; experiment: Toxicity in human NCI-H1975 cells xenografted Foxn1 nude mouse assessed as change in body weight at 50 mg/kg, po qd for 5 days (reference value: […]); format: organism-based; conditions: in vivo, 120 h
[30] = system: Mus musculus; experiment: Toxicity in human NCI-H1975 cells xenografted Foxn1 nude mouse assessed as change in body weight at 20 mg/kg, po qd for 5 days (reference value: […]); format: organism-based; conditions: in vivo, 120 h

T2 sequence (P00533 25-1210 L858R limits assumed): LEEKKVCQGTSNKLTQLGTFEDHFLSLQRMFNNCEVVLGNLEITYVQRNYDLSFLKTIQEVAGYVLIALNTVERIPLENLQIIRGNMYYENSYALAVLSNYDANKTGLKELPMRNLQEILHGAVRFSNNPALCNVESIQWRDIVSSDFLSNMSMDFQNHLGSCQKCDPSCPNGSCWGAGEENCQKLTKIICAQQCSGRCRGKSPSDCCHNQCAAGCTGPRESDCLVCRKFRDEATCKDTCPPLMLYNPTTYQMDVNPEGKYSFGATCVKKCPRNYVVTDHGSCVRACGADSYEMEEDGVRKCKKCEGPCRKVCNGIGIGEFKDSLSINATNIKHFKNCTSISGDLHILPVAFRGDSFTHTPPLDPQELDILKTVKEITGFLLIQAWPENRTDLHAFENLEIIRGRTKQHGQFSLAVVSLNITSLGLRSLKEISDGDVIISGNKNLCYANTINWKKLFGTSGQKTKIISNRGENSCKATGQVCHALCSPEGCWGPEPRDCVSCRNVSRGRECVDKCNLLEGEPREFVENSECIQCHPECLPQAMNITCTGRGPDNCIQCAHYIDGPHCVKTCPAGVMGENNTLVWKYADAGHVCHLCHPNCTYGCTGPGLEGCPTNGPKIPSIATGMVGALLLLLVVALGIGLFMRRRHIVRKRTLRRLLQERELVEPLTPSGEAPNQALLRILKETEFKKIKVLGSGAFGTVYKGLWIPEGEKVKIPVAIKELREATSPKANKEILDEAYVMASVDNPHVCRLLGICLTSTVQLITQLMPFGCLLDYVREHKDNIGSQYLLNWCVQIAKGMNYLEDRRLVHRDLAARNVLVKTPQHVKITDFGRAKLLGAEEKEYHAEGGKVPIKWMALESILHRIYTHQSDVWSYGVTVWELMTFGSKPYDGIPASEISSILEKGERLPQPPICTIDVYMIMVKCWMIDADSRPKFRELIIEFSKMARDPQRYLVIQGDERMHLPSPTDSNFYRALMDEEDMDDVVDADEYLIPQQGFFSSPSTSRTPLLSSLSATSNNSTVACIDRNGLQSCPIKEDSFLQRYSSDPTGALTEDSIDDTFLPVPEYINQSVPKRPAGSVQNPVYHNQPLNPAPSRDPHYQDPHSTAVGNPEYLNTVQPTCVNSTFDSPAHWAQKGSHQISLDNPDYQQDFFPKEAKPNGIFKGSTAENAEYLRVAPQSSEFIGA
T3 sequence (P00533 whole entry, the tested form may be a part): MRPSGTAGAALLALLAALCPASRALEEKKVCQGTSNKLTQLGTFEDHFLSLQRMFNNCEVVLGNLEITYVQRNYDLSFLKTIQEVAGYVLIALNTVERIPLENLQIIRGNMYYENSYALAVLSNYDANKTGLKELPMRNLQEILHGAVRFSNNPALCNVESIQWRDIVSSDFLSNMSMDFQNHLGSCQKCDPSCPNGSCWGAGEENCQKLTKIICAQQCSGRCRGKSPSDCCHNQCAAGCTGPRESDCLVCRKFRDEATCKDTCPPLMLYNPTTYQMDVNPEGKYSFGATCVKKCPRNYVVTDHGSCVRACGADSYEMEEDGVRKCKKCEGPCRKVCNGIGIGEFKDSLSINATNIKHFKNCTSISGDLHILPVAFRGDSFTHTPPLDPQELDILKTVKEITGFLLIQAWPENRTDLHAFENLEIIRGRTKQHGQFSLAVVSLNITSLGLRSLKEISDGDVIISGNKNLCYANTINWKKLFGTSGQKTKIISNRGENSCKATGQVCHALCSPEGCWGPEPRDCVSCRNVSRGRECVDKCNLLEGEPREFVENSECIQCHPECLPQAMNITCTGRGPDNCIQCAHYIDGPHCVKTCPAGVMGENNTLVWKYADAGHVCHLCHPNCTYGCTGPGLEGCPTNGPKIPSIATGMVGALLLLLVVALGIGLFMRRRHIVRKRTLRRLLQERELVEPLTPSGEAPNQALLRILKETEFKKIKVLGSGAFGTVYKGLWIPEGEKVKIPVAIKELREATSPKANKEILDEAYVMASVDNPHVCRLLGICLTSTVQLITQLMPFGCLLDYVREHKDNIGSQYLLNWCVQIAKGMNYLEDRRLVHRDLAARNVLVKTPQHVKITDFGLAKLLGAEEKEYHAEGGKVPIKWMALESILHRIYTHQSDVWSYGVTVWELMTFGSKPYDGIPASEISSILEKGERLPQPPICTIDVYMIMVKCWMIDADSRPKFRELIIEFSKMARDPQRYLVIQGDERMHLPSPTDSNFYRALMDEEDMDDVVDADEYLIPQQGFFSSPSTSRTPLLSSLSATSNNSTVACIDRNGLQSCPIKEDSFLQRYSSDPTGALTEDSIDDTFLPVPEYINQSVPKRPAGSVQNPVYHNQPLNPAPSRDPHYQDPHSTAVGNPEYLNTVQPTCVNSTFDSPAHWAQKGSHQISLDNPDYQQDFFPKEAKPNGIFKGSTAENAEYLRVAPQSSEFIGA
T1 sequence (P00533 25-1210 T790M/L858R limits assumed): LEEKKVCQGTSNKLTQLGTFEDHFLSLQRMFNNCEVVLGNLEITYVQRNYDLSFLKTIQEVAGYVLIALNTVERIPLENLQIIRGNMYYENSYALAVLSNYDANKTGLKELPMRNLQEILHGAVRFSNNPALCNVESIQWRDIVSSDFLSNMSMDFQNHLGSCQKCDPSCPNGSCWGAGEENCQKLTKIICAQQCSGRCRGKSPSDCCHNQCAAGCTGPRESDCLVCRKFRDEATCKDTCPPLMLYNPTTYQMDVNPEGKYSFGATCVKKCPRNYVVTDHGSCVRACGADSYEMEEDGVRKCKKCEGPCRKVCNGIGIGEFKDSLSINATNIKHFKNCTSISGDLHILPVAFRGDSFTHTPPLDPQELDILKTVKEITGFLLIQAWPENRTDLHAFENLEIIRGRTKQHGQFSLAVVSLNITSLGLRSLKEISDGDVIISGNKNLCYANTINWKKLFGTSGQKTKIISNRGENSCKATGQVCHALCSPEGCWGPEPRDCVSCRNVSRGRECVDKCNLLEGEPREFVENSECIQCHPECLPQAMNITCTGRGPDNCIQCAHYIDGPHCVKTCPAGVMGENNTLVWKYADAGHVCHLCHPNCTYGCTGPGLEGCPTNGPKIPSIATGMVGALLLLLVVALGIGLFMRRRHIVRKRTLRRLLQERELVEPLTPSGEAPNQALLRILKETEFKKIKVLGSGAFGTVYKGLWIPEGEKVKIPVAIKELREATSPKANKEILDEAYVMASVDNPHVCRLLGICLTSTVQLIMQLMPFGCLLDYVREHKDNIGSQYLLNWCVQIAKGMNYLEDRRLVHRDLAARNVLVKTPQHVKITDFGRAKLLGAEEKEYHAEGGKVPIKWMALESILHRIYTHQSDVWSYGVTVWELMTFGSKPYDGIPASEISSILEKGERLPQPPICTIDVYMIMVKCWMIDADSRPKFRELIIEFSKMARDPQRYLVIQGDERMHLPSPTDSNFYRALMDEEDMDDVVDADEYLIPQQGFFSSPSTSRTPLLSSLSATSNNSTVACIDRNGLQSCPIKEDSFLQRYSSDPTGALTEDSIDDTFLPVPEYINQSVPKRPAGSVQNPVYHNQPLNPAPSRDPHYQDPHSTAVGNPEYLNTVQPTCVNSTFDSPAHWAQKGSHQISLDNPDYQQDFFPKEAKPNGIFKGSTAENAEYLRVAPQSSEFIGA
Chain of Cytochrome P450 2D6 (P10635 whole entry): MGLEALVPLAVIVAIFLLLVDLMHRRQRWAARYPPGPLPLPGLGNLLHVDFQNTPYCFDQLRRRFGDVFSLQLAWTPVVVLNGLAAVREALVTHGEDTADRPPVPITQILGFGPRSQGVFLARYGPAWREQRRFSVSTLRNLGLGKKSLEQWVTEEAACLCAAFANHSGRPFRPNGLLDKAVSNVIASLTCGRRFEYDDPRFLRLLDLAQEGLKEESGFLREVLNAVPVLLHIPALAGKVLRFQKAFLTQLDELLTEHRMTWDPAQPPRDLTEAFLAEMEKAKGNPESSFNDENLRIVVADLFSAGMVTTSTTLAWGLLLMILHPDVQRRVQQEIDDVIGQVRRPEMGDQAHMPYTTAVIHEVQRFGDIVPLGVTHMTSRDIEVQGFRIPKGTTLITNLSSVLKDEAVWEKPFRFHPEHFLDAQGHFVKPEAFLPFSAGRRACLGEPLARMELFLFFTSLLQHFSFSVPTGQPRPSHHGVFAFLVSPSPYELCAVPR
Chain of Cytochrome P450 2C9 (P11712 whole entry): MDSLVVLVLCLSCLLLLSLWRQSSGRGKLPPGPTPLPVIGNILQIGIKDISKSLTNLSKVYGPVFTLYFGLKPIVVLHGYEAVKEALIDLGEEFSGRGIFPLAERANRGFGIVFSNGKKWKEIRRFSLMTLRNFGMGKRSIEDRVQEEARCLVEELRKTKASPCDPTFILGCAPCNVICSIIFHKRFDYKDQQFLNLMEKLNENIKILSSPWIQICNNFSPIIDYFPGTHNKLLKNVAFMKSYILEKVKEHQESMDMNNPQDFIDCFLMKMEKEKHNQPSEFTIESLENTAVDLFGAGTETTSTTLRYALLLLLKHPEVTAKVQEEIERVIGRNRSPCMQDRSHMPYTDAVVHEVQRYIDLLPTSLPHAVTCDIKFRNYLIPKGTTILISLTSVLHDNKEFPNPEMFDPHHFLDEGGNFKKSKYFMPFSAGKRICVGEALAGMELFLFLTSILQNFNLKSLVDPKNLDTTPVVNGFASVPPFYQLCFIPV
Chain of Cytochrome P450 3A4 (P08684 whole entry): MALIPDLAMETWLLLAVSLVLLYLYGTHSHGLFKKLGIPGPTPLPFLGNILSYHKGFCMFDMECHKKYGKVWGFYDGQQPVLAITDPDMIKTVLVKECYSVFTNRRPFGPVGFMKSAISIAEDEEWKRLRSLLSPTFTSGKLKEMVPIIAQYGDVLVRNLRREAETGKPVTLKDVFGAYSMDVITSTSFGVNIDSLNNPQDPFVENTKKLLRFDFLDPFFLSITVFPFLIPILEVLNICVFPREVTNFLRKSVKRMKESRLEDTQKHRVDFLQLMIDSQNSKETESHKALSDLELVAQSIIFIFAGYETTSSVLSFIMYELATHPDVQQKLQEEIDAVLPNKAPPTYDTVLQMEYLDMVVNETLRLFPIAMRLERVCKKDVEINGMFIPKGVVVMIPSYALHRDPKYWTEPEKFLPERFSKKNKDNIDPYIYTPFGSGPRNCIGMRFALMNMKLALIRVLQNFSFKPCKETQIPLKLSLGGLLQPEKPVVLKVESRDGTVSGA

IC50 [1]: > 50000 nM
IC50 [2]: > 50000 nM
SMILES: C=CC(=O)N[C@@H]1CCCC[C@H]1n1c(NC(=O)c2cccc(C(F)(F)F)c2)nc2cc(C)ccc21 (racemic)

Time [11]: <= 14 hr
SMILES: CN(C)C/C=C/C(=O)Nc1cc2c(Nc3ccc(F)c(Cl)c3)ncnc2cc1O[C@H]1CCOC1 [AFATINIB]
Drug metabolism [10]: 60%
T/C [12]: 38%
Activity [13]: -2.4%

IC50 [1]: > 50000 nM
IC50 [2]: > 32800 nM
SMILES: C=CC(=O)Nc1ccccc1-n1c(NC(=O)c2cccc(C(F)(F)F)c2)nc2cc(C)ccc21

IC50 [1]: > 50000 nM
IC50 [2]: 4 nM
IC50 [14]: 41.4 nM
IC50 [15]: 543 nM
IC50 [16]: > 10000 nM
SMILES: C=CC(=O)N[C@H]1CCC[C@@H](n2c(NC(=O)c3cccc(C(F)(F)F)c3)nc3cc(C)ccc32)C1 (racemic)

IC50 [3]: 2.11 nM
IC50 [4]: 3.05 nM
IC50 [5]: 1.01 nM
IC50 [6]: 68 nM
solubility [17]: > 175 µM
IC50 [18]: > 25000 nM
IC50 [19]: > 25000 nM
IC50 [20]: > 25000 nM
microsomal CLint [21]: 26 µL/min/mg
microsomal CLint [22]: 62 µL/min/mg
clearance [23]: 68.5 mL/min/kg
AUC [24]: 3.53 µM·h
bioavailability [25]: 34%
Time [27]: <= 14 hr
SMILES: Cc1cc(C(=O)Nc2nc3cccc(C)c3n2[C@@H]2CCCCN(C(=O)/C=C/CN(C)C)C2)ccn1
Drug metabolism [10]: < 5%
T/C [26]: -65%
T/C [28]: -6%
Activity [29]: -5%
Activity [30]: -1.1%

IC50 [3]: 2.18 nM
IC50 [4]: 45.9 nM
IC50 [5]: 12.4 nM
IC50 [6]: 351 nM
solubility [17]: 10.5 µM (≈ 5.54 µg/mL)
IC50 [18]: 22200 nM
IC50 [19]: 16700 nM
IC50 [20]: 17600 nM
microsomal CLint [21]: 49 µL/min/mg
microsomal CLint [22]: 233 µL/min/mg
clearance [23]: 57.2 mL/min/kg
AUC [24]: 4.39 µM·h
bioavailability [25]: 40%
SMILES: Cc1cccc2nc(NC(=O)c3cccc(C(F)(F)F)c3)n([C@@H]3CCCCN(C(=O)/C=C/CN(C)C)C3)c12
Drug metabolism [10]: < 5%

IC50 [1]: > 50000 nM
IC50 [2]: > 50000 nM
SMILES: C=CC(=O)N1CC(n2c(NC(=O)c3cccc(C(F)(F)F)c3)nc3cc(C)ccc32)C1

Further lines, the compound ahead of its results:

SMILES: C=CC(=O)N[C@H]1CC[C@@H](n2c(NC(=O)c3cccc(C(F)(F)F)c3)nc3cc(C)ccc32)CC1
IC50 [1]: > 50000 nM
IC50 [2]: > 50000 nM

SMILES: C=CC(=O)N1CCCCC(n2c(NC(=O)c3cccc(C(F)(F)F)c3)nc3cc(C)ccc32)C1 (configuration not stated)
IC50 [1]: 830 nM
IC50 [2]: < 2 nM
IC50 [3]: 6.1 nM
IC50 [4]: 74.9 nM
IC50 [5]: 15.9 nM
IC50 [6]: 4330 nM

SMILES: Cc1ccc2c(c1)nc(NC(=O)c1cccc(C(F)(F)F)c1)n2[C@H]1CC[C@H](O)CC1
IC50 [7]: 140 nM
IC50 [8]: > 8480 nM
IC50 [9]: > 11800 nM

SMILES: C=CC(=O)Nc1ccc(-n2c(NC(=O)c3cccc(C(F)(F)F)c3)nc3cc(C)ccc32)cc1
IC50 [1]: > 50000 nM
IC50 [2]: > 50000 nM

SMILES: C=CC(=O)N[C@@H]1CCC[C@@H](n2c(NC(=O)c3cccc(C(F)(F)F)c3)nc3cc(C)ccc32)C1 (racemic)
IC50 [1]: > 50000 nM
IC50 [2]: 60 nM
IC50 [14]: 409 nM
IC50 [15]: > 3720 nM
IC50 [16]: > 10000 nM

SMILES: Cc1cccc2nc(NC(=O)c3cccc(C(F)(F)F)c3)n([C@H]3CC[C@H](O)CC3)c12
IC50 [7]: 90 nM
IC50 [8]: 680 nM
IC50 [9]: 5270 nM

SMILES: C=CC(=O)N(C)c1cccc(-n2c(NC(=O)c3cccc(C(F)(F)F)c3)nc3cc(C)ccc32)c1
IC50 [1]: 22300 nM
IC50 [2]: 10 nM
IC50 [3]: 181 nM
IC50 [5]: 268 nM
IC50 [6]: > 10000 nM

SMILES: CCOCc1ccc2c(c1)nc(NC(=O)c1cccc(C(F)(F)F)c1)n2[C@H]1CC[C@H](O)CC1
IC50 [7]: 470 nM
IC50 [8]: 2080 nM
IC50 [9]: > 42000 nM

Reference: ChEMBL document CHEMBL3860038, “Discovery of (R,E)-N-(7-Chloro-1-(1-[4-(dimethylamino)but-2-enoyl]azepan-3-yl)-1H-benzo[d]imidazol-2-yl)-2-methylisonicotinamide (EGF816), a Novel, Potent, and WT Sparing Covalent Inhibitor of Oncogenic (L858R, ex19del) and Resistant (T790M) EGFR Mutants for the Treatment of EGFR Mutant …” (J Med Chem, 2016)
